In experiment [1] the test system is Plasmodium falciparum. The experiment is described as follows: Antiplasmodial activity against Plasmodium falciparum 3D7 infected in erythrocytes assessed as parasitemia level at 500 nM after 48 hrs by YOYO-1 staining-based flow cytometry relative to control. The format is functional. The method, boiled down:
(§1)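 P. falciparum 3D7 in O+ human erythrocytes, RPMI-1640 with 10% O+ human serum, 92% N2/5% CO2/3% O2. Infected cells exposed 48 h at a single concentration. Then fixed in 2% paraformaldehyde/PBS for 24 h, permeabilized with 0.1% Triton X-100 and stained with 5 nM YOYO-1 for 30 min at 37 °C. Read on 10⁵ cells by flow cytometry. Parasitemia expressed versus solvent control; ≥3 independent experiments, one-way ANOVA with Dunnett's test.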

Experiment [2] relates to Plasmodium falciparum. As to the kind of experiment: Antiplasmodial activity against asynchronous culture of Plasmodium falciparum 3D7 infected in erythrocytes assessed as reduction of melatonin-induced increase in parasitemia level at 500 nM after 48 hrs by YOYO-1 staining-based flow cytometry (reference value: 23.5 +/- 6.8 %). It counts as functional. Also on record: scale not given: the % may be the effect or the level left.

The subject of experiment [3] is Plasmodium falciparum. The experiment is described as follows: Antiplasmodial activity against ring stage synchronized Plasmodium falciparum 3D7 infected in erythrocytes assessed as parasitemia level after 48 hrs by flow cytometry relative to control. It counts as functional, organism-based. The following applies: 3D7, 48 h. The method, boiled down: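 3D7 culture was synchronized (Lambros) and infected erythrocytes were dosed at ring stage with 10 concentrations from 5 nM to 100 μM for 48 h. Parasitemia was read by YOYO-1 flow cytometry as in the single-dose assay. IC50 was obtained from sigmoid dose–response fits; ≥3 independent experiments.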

Experiment [4] concerns Plasmodium falciparum. As to the kind of experiment: Antiplasmodial activity against Plasmodium falciparum 3D7 infected in erythrocytes assessed as parasitemia level at 100 nM after 48 hrs by YOYO-1 staining-based flow cytometry relative to control. It counts as functional. The method, boiled down:
as §1

Molecules are shown by their SMILES.

Consider `CCCC(=O)NCCc1c[nH]c2ccc(OC)cc12`, for which the Activity with Plasmodium falciparum [1] came out at 8%; with Plasmodium falciparum [2], 8.8%. Also, the IC50 in the experiment with Plasmodium falciparum [3] was 19.2 µM.

With `CCCCCC(=O)NCCc1c[nH]c2ccccc12`, the Activity in the experiment on Plasmodium falciparum [1] is 6%; with Plasmodium falciparum [2], 6.9%.

Consider `COC(=O)NCCc1c[nH]c2ccccc12`, for which the Activity with Plasmodium falciparum [1] is recorded as 11.7%; with Plasmodium falciparum [2], 10.9%.

`CCCCCC(=O)NCCc1c[nH]c2ccc(OC)cc12`: the Activity with Plasmodium falciparum [1] came to 7.8%; in the experiment on Plasmodium falciparum [2] it was 8.6%. For the same molecule, the IC50 with Plasmodium falciparum [3] is 19.1 µM.

For `COc1ccc2[nH]cc(CCNC(=O)c3ccccc3)c2c1`, the Activity in the experiment on Plasmodium falciparum [1] worked out at 10.8%; in the experiment on Plasmodium falciparum [2], 9.1%. Moreover, the IC50 with Plasmodium falciparum [3] came to 2.93 µM.

Regarding `COC(=O)NCCc1c[nH]c2ccc(OC)cc12`, the Activity in the experiment with Plasmodium falciparum [1] is 10%; with Plasmodium falciparum [2], 14.5%.

Consider `CCCC(=O)NCCc1c[nH]c2ccccc12`, for which the Activity in the experiment on Plasmodium falciparum [1] is recorded as 9.2%; in the experiment with Plasmodium falciparum [2], 11%.

On to `COc1ccc2[nH]cc(CCN)c2c1` [5-METHOXYTRYPTAMINE], for which the values for the Activity with Plasmodium falciparum [1] and with Plasmodium falciparum [2] were 19.7% and 14.1%, respectively.

`C[C@H]1Cc2c([nH]c3cc(Cl)c(F)cc23)[C@@]2(N1)C(=O)Nc1ccc(Cl)cc12` [CIPARGAMIN]: in the experiment on Plasmodium falciparum [3], the IC50 was 0.01 µM.

For `COc1ccc2[nH]cc(CCNC(C)=O)c2c1` [MELATONIN], the Activity with Plasmodium falciparum [4] was determined as 21.9%; in the experiment with Plasmodium falciparum [2] it was 23.5%.

On to `CC(=O)NCCc1c[nH]c2ccccc12` [NB-ACETYLTRYPTAMINE], for which the Activity turned out to be 12.9% in the experiment with Plasmodium falciparum [1] and 11.3% with Plasmodium falciparum [2].

(Values after ChEMBL document CHEMBL3232831, “Synthetic indole and melatonin derivatives exhibit antimalarial activity on the cell cycle of the human malaria parasite Plasmodium falciparum” (Eur J Med Chem, 2014).)
